Assay results from ChEMBL document CHEMBL1833790, “N-(2-{3-[3,5-bis(trifluoromethyl)phenyl]ureido}ethyl)-glycyrrhetinamide (6b): a novel anticancer glycyrrhetinic acid derivative that targets the proteasome and displays anti-kinase activity” (J Med Chem, 2011).
Values belong to the compound of their own block, whether it stands above or below them. Active and inactive are the calls of the source. The rule behind the calls is not given here.

Experiments:
[1] = target: Insulin-like growth factor 1 receptor (Homo sapiens) (UniProt P08069); experiment: Inhibition of IGF-R1 at 1 uM by radiometric assay
[2] = target: Megakaryocyte-associated tyrosine-protein kinase (Homo sapiens) (UniProt P42679); experiment: Inhibition of MATK at 1 uM by radiometric assay
[3] = target: T1, Peroxisome proliferator-activated receptor gamma (Homo sapiens) (UniProt P37231); experiment: Activation of PPARgamma activity in human U373 cells at 90 uM after 6 hrs by spectrophotometric analysis relative to control; format: cell-based; conditions: U-373MG ATCC, 7 uM, in the assay text read “at 7 uM” for “at 90 uM”
T1 sequence (whole entry): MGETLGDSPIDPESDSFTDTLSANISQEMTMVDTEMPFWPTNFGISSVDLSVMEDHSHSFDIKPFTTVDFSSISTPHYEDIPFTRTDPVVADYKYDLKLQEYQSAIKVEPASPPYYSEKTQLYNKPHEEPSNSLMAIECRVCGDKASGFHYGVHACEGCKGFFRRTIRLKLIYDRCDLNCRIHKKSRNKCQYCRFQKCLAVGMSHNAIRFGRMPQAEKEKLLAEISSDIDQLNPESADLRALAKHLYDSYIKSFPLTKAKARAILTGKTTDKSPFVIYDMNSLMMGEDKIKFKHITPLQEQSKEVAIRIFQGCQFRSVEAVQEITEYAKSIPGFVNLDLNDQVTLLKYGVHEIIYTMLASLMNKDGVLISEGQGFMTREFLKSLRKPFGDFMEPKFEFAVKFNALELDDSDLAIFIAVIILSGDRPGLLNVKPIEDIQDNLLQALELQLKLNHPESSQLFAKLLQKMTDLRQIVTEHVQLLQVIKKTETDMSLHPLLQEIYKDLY
Summary of the method: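 U373 glioblastoma cells were exposed for 6 h. Nuclear extracts were prepared by hypotonic buffer, NP-40 lysis and a protease-inhibitor extraction buffer. Extracts were bound overnight at 4 °C in a PPAR-γ transcription-factor plate, then probed with primary antibody and HRP anti-rabbit secondary, 1 h each at room temperature. Developer ran 45 min, read at 450 nm. Triplicates, mean ± SD versus control.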

U-373MG ATCC [4] = experiment: Inhibition of chymotrypsin-like activity of 20S proteasome in human U373 at 7 uM after 2 days by bioluminescence assay; format: cell-based
Summary of the method: (§1)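 U373 GBM cells seeded at 5000 cells/mL and grown 48 h, then treated for two days. Cells washed in PBS and permeabilised with 0.025% digitonin. Proteasome-Glo reagent added with Suc-LLVY-Glo (chymotrypsin-like), Z-LRR-Glo (trypsin-like) or Z-nLPnLD-Glo (caspase-like) substrate. Luminescence read after 10 min in the dark and normalised to a parallel MTT viability assay; triplicates. MG-132 at 0.5 μM used as reference.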

U-373MG ATCC [5] = experiment: Inhibition of trypsin-like activity of 20S proteasome in human U373 cells at 7 uM after 2 days by bioluminescence assay; format: cell-based; summary of the method: as §1
U-373MG ATCC [6] = experiment: Inhibition of caspase-like activity of 20S proteasome in human U373 cells at 7 uM after 2 days by bioluminescence assay; format: cell-based; summary of the method: as §1
U-373MG ATCC [7] = experiment: Inhibition of chymotrypsin-like activity of 20S proteasome in human U373 cells at 60 uM after 2 days by bioluminescence assay; format: cell-based; summary of the method: as §1
U-373MG ATCC [8] = experiment: Inhibition of trypsin-like activity of 20S proteasome in human U373 cells at 60 uM after 2 days by bioluminescence assay; format: cell-based; summary of the method: as §1
U-373MG ATCC [9] = experiment: Inhibition of caspase-like activity of 20S proteasome in human U373 cells at 60 uM after 2 days by bioluminescence assay; format: cell-based; summary of the method: as §1
U-373MG ATCC [10] = experiment: Inhibition of chymotrypsin-like activity of 20S proteasome in human U373 cells at 0.5 uM after 2 days by bioluminescence assay; format: cell-based; summary of the method: as §1
U-373MG ATCC [11] = experiment: Inhibition of trypsin-like activity of 20S proteasome in human U373 cells at 0.5 uM after 2 days by bioluminescence assay; format: cell-based; summary of the method: as §1
U-373MG ATCC [12] = experiment: Inhibition of caspase-like activity of 20S proteasome in human U373 cells at 0.5 uM after 2 days by bioluminescence assay; format: cell-based; summary of the method: as §1
[13] = Chemical stability of the compound in MEM cell culture medium after 7 days by HPLC analysis; format: physicochemical; conditions: read-out: Stability
Summary of the method: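 Compound incubated in MEM culture medium at 37 °C for 7 days, then analysed by HPLC on RX-C8 (5 μm) column with MeOH–water 90:10 (0.1% TFA), diode-array detection. Expressed as % of incubated compound recovered.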

A549 [14] = experiment: Growth inhibition in apoptosis-resistant human A549 after 3 days by MTT assay; format: functional; conditions: A549, 72 h
Summary of the method: (§2)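 Cells grown in RPMI with 10% heat-inactivated FCS, 4 mM glutamine, gentamicin and penicillin–streptomycin. Drug exposure 3 days, growth read by MTT colorimetric assay. Nine concentrations from 0.01 to 100 μM in semilog steps, six replicates each; IC50 derived per cell line.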

SK-MEL-28 = experiment: Growth inhibition in apoptosis-resistant human SK-MEL-28 after 3 days by MTT assay; format: functional; conditions: SK-MEL-28, 72 h; summary of the method: as §2
T98G = experiment: Growth inhibition in apoptosis-resistant human T98G after 3 days by MTT assay; format: functional; conditions: 72 h; summary of the method: as §2
[15] = Growth inhibition in apoptosis-resistant human U373 after 3 days by MTT assay; format: functional, U-373MG ATCC; conditions: U373 MG, 72 h; summary of the method: as §2
Hs 683 = experiment: Growth inhibition in apoptosis-sensitive human Hs683 after 3 days by MTT assay; format: functional; conditions: Hs 683, 72 h; summary of the method: as §2
PC-3 = experiment: Growth inhibition in apoptosis-sensitive human PC3 after 3 days by MTT assay; format: functional; conditions: PC-3, 72 h; summary of the method: as §2
MCF7 = experiment: Growth inhibition in apoptosis-sensitive human MCF7 after 3 days by MTT assay; format: functional; conditions: MCF7, 72 h; summary of the method: as §2
B16-F10 = experiment: Growth inhibition in mouse B16F10 after 3 days by MTT assay; format: functional; conditions: B16-F10, 72 h; summary of the method: as §2
A549 [16] = experiment: Cytostatic activity against human A549 cells assessed as accumulation of cells in G1 phase at 10 uM after 48 to 72 hrs by TUNEL-based flow cytometric analysis; format: functional, cell-based
Summary of the method: (§3)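 A549 NSCLC and U373 GBM cells were treated 48 or 72 h and analysed with the APO AF kit. TUNEL labelling ran 1 h at 37 °C, followed by propidium iodide (5 μg/mL) with RNase. Apoptotic fraction and % cells in G1 were measured by flow cytometry. Kit negative/positive controls and 1 μM narciclasine-treated PC-3 cells served as controls.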

U-373MG ATCC [17] = experiment: Cytostatic activity against human U373 cells assessed as accumulation of cells in G1 phase at 10 uM after 48 to 72 hrs by TUNEL-based flow cytometric analysis; format: functional, cell-based; summary of the method: as §3
A549 [18] = experiment: Induction of apoptosis in human A549 cells assessed as proapoptotic effect at 10 uM after 48 to 72 hrs by TUNEL-based flow cytometric analysis; format: functional, cell-based; summary of the method: as §3
U-373MG ATCC [19] = experiment: Induction of apoptosis in human U373 cells assessed as proapoptotic effect at 10 uM after 48 to 72 hrs by TUNEL-based flow cytometric analysis; format: functional, cell-based; summary of the method: as §3
[20] = target: ALK tyrosine kinase receptor (Homo sapiens) (UniProt Q9UM73); experiment: Inhibition of ALK at 1 uM by radiometric assay
Chain of ALK tyrosine kinase receptor (Homo sapiens) (Q9UM73 19-1620 limits assumed): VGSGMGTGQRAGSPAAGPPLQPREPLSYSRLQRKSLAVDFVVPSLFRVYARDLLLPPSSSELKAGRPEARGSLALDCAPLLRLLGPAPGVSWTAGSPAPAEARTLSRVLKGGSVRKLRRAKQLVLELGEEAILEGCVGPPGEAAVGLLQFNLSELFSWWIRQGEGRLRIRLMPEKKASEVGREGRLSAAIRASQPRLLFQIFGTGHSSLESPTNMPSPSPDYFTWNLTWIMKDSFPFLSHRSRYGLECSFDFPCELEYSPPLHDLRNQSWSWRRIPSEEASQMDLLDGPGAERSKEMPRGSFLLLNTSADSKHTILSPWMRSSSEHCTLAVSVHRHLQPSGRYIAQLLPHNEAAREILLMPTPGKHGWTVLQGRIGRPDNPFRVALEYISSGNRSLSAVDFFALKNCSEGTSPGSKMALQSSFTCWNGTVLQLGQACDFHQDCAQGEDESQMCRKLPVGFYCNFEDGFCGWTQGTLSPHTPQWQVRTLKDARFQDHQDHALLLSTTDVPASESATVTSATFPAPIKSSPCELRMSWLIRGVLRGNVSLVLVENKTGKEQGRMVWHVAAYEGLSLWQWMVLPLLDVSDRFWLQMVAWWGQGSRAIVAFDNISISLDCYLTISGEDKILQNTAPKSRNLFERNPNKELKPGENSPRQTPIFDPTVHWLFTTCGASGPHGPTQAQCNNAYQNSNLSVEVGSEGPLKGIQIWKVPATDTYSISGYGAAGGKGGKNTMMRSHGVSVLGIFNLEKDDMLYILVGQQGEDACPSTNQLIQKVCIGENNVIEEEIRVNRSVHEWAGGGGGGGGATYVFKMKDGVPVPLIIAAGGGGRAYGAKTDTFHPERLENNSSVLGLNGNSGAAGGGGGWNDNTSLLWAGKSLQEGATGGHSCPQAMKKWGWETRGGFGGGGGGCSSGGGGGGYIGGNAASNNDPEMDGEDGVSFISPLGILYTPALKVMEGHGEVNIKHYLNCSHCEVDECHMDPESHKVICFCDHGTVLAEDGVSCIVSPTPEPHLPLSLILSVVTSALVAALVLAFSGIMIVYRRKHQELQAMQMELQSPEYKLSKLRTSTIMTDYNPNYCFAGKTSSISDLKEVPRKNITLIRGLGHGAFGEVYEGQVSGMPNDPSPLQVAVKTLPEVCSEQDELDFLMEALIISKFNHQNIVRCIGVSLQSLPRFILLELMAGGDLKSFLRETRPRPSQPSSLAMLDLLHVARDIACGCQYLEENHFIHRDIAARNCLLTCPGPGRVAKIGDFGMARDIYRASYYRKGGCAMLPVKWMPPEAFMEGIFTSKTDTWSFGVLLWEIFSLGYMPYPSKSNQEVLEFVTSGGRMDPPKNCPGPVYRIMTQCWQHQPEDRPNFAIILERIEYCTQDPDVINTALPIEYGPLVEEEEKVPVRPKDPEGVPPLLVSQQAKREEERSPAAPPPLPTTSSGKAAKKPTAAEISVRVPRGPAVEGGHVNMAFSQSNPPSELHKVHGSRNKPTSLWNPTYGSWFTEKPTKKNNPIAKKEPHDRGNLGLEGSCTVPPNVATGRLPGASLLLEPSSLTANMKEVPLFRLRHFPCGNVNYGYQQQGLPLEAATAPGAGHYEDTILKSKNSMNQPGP
Summary of the method: (§4)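 Radiometric ³³PanQinase activity assay across a panel of 333 protein kinases. Compound added from a 2 × 10⁻⁵ M working solution in 10% DMSO (diluted in water from a 100% DMSO stock), giving 1 μM final in the assay.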

[21] = target: Cytoplasmic tyrosine-protein kinase BMX (Homo sapiens) (UniProt P51813); experiment: Inhibition of BMX at 1 uM by radiometric assay; summary of the method: as §4
[22] = target: Serine/threonine-protein kinase PAK 2 (Homo sapiens) (UniProt Q13177); experiment: Inhibition of PAK2 at 1 uM by radiometric assay
Chain of Serine/threonine-protein kinase PAK 2 (Homo sapiens) (Q13177 whole entry): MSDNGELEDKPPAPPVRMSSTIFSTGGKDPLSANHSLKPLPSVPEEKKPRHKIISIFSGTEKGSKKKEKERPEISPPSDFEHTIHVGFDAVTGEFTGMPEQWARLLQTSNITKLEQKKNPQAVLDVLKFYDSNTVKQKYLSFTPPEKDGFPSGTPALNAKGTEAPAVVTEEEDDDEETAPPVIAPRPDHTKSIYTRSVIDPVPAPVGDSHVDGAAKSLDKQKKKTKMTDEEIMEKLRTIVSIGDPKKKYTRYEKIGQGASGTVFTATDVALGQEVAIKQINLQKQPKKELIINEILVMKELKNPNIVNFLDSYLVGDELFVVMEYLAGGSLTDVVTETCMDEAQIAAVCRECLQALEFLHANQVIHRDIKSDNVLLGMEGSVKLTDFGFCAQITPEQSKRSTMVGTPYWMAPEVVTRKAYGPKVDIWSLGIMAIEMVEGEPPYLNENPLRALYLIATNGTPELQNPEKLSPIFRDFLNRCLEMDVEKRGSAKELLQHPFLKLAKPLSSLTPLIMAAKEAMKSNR

[23] = target: Ephrin type-B receptor 1 (Homo sapiens) (UniProt P54762); experiment: Inhibition of EPHB1 at 1 uM by radiometric assay; summary of the method: as §4
Chain of Ephrin type-B receptor 1 (Homo sapiens) (P54762 whole entry): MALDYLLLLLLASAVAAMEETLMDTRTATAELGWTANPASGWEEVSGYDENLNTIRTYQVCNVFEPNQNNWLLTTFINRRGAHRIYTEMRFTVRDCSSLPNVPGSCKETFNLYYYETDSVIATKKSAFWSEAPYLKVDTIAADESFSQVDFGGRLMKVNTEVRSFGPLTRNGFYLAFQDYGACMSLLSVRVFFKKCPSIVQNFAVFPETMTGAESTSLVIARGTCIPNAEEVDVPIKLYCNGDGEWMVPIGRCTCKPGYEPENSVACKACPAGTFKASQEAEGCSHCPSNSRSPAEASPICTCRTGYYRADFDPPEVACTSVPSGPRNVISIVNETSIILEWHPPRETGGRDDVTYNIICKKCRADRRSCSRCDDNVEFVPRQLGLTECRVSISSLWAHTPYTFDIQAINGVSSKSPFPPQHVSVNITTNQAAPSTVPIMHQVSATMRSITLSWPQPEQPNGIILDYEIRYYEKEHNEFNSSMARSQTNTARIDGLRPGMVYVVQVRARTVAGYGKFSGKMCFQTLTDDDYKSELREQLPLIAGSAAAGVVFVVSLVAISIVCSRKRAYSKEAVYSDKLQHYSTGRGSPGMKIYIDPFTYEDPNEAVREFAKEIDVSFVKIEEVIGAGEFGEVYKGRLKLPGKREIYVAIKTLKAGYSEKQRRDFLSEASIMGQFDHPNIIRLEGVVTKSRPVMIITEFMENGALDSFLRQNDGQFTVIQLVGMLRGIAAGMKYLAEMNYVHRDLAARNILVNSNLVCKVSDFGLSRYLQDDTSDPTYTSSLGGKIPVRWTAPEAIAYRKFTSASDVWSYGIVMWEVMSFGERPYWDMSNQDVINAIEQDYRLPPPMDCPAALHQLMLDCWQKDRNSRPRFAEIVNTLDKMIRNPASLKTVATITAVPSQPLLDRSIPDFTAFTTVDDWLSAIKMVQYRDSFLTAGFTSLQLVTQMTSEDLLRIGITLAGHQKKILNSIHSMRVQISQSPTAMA

[24] = target: Ephrin type-B receptor 4 (Homo sapiens) (UniProt P54760); experiment: Inhibition of EPHB4 at 1 uM by radiometric assay; summary of the method: as §4
Chain of Ephrin type-B receptor 4 (Homo sapiens) (P54760 whole entry): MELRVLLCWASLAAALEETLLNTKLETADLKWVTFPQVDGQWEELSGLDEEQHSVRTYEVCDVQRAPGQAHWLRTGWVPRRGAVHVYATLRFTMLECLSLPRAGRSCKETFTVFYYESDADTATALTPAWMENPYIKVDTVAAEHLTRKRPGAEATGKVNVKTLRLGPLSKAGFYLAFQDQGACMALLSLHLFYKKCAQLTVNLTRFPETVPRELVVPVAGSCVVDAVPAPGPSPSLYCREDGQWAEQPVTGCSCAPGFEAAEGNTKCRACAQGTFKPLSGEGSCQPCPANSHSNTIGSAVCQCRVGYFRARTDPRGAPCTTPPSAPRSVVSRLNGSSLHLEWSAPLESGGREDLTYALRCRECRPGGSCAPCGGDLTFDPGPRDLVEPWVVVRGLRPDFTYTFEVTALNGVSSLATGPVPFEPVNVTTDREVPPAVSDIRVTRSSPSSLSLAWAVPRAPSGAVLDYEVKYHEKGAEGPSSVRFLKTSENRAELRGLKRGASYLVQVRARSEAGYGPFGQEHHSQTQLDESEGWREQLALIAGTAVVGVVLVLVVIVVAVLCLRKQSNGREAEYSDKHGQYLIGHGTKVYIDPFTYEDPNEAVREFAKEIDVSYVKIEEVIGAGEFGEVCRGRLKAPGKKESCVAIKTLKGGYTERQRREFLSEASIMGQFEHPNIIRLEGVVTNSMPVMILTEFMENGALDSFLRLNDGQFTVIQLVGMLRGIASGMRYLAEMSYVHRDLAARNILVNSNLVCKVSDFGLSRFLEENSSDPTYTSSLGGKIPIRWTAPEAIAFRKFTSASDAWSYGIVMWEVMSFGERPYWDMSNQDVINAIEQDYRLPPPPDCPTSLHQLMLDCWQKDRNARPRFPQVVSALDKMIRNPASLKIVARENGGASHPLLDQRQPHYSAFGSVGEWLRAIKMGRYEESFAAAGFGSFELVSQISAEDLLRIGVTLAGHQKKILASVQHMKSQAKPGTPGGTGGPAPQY

[25] = target: Tyrosine-protein kinase ZAP-70 (Homo sapiens) (UniProt P43403); experiment: Inhibition of ZAP70 at 1 uM by radiometric assay
[26] = target: Fibroblast growth factor receptor 2 (Homo sapiens) (UniProt P21802); experiment: Inhibition of FGFR2 at 1 uM by radiometric assay; summary of the method: as §4
[27] = target: Tyrosine-protein kinase Fes/Fps (Homo sapiens) (UniProt P07332); experiment: Inhibition of FES at 1 uM by radiometric assay; summary of the method: as §4
Chain of Tyrosine-protein kinase Fes/Fps (Homo sapiens) (P07332 whole entry): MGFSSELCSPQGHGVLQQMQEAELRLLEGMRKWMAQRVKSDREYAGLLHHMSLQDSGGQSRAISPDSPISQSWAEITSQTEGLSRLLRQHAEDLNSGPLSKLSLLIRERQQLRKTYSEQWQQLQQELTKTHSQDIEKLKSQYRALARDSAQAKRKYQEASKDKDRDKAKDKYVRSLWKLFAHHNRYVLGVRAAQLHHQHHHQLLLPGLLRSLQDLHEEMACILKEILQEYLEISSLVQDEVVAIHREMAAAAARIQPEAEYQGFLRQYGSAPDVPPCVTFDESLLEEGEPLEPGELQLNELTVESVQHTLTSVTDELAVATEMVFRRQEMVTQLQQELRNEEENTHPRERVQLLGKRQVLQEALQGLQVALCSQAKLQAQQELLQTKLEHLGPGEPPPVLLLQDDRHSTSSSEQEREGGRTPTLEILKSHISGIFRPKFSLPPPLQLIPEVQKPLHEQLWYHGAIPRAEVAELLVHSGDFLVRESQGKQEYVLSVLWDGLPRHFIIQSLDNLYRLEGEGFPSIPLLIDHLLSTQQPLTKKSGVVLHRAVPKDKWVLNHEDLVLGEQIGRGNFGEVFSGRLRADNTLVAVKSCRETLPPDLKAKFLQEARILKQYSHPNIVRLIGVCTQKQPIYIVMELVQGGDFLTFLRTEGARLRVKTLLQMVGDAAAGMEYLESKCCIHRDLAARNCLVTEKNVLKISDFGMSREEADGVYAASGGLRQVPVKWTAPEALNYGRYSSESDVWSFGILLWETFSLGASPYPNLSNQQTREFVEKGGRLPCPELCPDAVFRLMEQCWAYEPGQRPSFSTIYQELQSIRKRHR

[28] = target: Tyrosine-protein kinase Fyn (Homo sapiens) (UniProt P06241); experiment: Inhibition of FYN at 1 uM by radiometric assay
[29] = target: T1, Peroxisome proliferator-activated receptor gamma (Homo sapiens); experiment: Inhibition of PPARgamma activity in human U373 cells at 50 uM after 6 hrs by spectrophotometric analysis relative to control; format: cell-based; conditions: U-373MG ATCC
Summary of the method: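 Human U373 glioblastoma cells exposed to compound for 6 h, then detached with trypsin. Nuclear extracts prepared by hypotonic lysis with Nonidet P-40 and extraction buffer with protease inhibitor, clarified at 14 000 g, 4 °C. Extracts bound overnight at 4 °C in a PPAR-γ transcription factor ELISA kit, with primary antibody then HRP anti-rabbit. Absorbance read at 450 nm; triplicates, mean ± SD versus control.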

U-373MG ATCC [30] = experiment: Activation of chymotrypsin-like activity of 20S proteasome in human U373 cells at 50 uM after 2 days by bioluminescence assay; format: cell-based
Summary of the method: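 Chymotrypsin-like site, substrate Suc-LLVY-Glo. U373 cells were seeded at 5000 cells/mL for 48 h and exposed two days. After a PBS wash and 0.025% digitonin permeabilisation, Proteasome-Glo reagent was added. Bioluminescence was read after 10 min dark incubation. Triplicates, normalised by a concurrent MTT viability assay run in identical conditions.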

U-373MG ATCC [31] = experiment: Inhibition of trypsin-like activity of 20S proteasome in human U373 cells at 50 uM after 2 days by bioluminescence assay; format: cell-based; summary of the method: as §1
U-373MG ATCC [32] = experiment: Activation of caspase-like activity of 20S proteasome in human U373 cells at 50 uM after 2 days by bioluminescence assay; format: cell-based
Summary of the method: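 Caspase-like site, substrate Z-nLPnLD-Glo. U373 cells were plated at 5000 cells/mL for 48 h, then treated two days. Cells were PBS-washed and permeabilised with 0.025% digitonin before Proteasome-Glo reagent was added. Luminescence was read after 10 min in the dark. Triplicates, normalised to a parallel MTT viability assay under identical conditions.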

inhibition [1]: 64% | inhibition [2]: 50% | Activity [3]: Active | remaining at 168 h [13]: 98% | GI50 (A549 [14]): 7 µM | GI50 (SK-MEL-28): 9 µM | GI50 (PC-3): 8 µM | GI50 (MCF7): 4 µM | GI50 (B16-F10): 4 µM | inhibition [20]: 69% | inhibition [21]: 52% | inhibition [22]: 51% | inhibition [23]: 64% | inhibition [24]: 64% | inhibition [25]: 67% | inhibition [26]: 67% | inhibition [27]: 59% | inhibition [28]: 72%
Compound: CC1(C)[C@@H](O)CC[C@]2(C)[C@H]3C(=O)C=C4[C@@H]5C[C@@](C)(C(=O)NCCNC(=O)Nc6cc(C(F)(F)F)cc(C(F)(F)F)c6)CC[C@]5(C)CC[C@@]4(C)[C@]3(C)CC[C@@H]12
inhibition (U-373MG ATCC [4]): Active | inhibition (U-373MG ATCC [5]): Active | inhibition (U-373MG ATCC [6]): Active | inhibition (U-373MG ATCC [7]): Active | inhibition (U-373MG ATCC [8]): Active | inhibition (U-373MG ATCC [9]): Active | inhibition (U-373MG ATCC [10]): Active | inhibition (U-373MG ATCC [11]): Active | inhibition (U-373MG ATCC [12]): Active | GI50 (T98G): 12 µM | GI50 [15]: 6 µM | GI50 (Hs 683): 6 µM | Activity (A549 [16]): inactive | Activity (U-373MG ATCC [17]): inactive | Activity (A549 [18]): inactive | Activity (U-373MG ATCC [19]): inactive

inhibition [29]: Active | remaining at 168 h [13]: 95% | GI50 (A549 [14]): 37 µM | GI50 (SK-MEL-28): 65 µM | GI50 (PC-3): 35 µM | GI50 (MCF7): 29 µM | GI50 (B16-F10): 39 µM
Compound: CC1(C)[C@@H](O)CC[C@]2(C)[C@H]3C(=O)C=C4[C@@H]5C[C@@](C)(C(=O)NCc6ccc(C(F)(F)F)cc6)CC[C@]5(C)CC[C@@]4(C)[C@]3(C)CC[C@@H]12
Activity (U-373MG ATCC [30]): Active | inhibition (U-373MG ATCC [31]): Active | Activity (U-373MG ATCC [32]): Active | GI50 (T98G): 67 µM | GI50 [15]: 44 µM | GI50 (Hs 683): 49 µM
